In ChEMBL document CHEMBL4007405 (J Med Chem, 2017) one finds Activity, inhibition and IC50 data, which are given here for eleven compounds.

Series [1] has as its system HeLa. The experiment in a line: Cytotoxicity against human HeLa cells up to 100 uM after 48 hrs by MTT assay. It counts as cell-based. The procedure, abridged: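 HeLa cells grown in DMEM with 10% FBS, penicillin and streptomycin at 37° C, 5% CO2. About 3 × 10^3 cells per well were seeded for 24 h, washed with PBS, then exposed to peptides in DMEM/10% FBS for 48 h at 37° C. MTT was added for 2 h and formazan dissolved in DMSO. Absorbance read at 595 nm with 670 nm background subtracted.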
On the technique in general: Tetrazolium assays rely on reduction of a dye to a coloured formazan, in cell work by metabolically active cells.

Series [2] deals with T1, Lethal factor (Bacillus anthracis) (UniProt P15917).
T1 sequence (whole entry): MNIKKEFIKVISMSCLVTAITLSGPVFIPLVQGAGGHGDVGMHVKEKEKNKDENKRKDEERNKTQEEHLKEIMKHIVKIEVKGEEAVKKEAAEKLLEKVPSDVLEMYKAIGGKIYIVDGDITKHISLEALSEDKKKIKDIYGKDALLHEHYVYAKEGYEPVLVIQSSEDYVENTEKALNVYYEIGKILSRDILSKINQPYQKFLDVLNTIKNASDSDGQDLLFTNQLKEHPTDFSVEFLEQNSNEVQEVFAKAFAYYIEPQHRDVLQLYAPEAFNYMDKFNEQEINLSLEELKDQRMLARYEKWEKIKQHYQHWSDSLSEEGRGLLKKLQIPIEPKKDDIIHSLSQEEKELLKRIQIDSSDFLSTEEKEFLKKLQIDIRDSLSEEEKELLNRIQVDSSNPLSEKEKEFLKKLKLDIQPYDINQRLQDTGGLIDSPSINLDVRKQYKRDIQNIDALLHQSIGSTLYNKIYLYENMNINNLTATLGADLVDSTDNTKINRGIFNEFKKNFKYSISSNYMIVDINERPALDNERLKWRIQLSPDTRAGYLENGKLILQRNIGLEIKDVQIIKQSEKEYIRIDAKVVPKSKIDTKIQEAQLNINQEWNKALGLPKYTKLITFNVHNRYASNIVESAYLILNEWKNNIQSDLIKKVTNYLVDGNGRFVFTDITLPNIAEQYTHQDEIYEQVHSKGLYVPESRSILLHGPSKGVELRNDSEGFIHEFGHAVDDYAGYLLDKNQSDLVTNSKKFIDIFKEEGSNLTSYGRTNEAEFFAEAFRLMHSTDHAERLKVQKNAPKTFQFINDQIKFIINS
The series can be described thus: (§1) Inhibition of Bacillus anthracis lethal factor protease preincubated for 30 mins prior to addition of substrate containing fluorescent proteins CyPet and YPet measured every 2 mins for 3 hrs by FRET assay. The procedure, abridged:
(§2)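 Preincubated with peptide from 1 nM to 10 μM for 30 min at room temperature. CyPet–YPet substrate (LF consensus sequence with (GGS)6 linkers) then added to a final 10 nM. FRET read every 2 min for 3 h with excitation at 405 nm and emission ratio It/I0 at 535 nm. Initial velocities fitted to log(inhibitor)–response with variable Hill slope. Run in triplicate.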

The target of series [3] is T2, Lethal factor (Bacillus anthracis, UniProt P15917).
T2 sequence (P15917 whole entry): T1 sequence (whole entry)

Series [4] concerns the target T1, Lethal factor (Bacillus anthracis). The experiment in a line: Inhibition of Bacillus anthracis lethal factor protease up to 10 uM preincubated for 30 mins prior to addition of substrate containing fluorescent proteins CyPet and YPet measured every 2 mins for 3 hrs by FRET assay. The procedure, abridged:
as §2

Series [5] concerns the target T2, Lethal factor. The description is as §1. The procedure, abridged:
as §2

Calls of active or inactive are those of the source. The rule behind the calls is not given here. Positions of bridges follow the written chain, without caps; N, C: chain ends. Residues, ends and D or L forms follow the SMILES beside them.

Turning to `N=C(N)NCCC[C@@H]1NC(=O)[C@H](CCCNC(=N)N)NC(=O)[C@@H]2CSSC[C@H](NC(=O)[C@H](Cc3c[nH]c4ccccc34)NC(=O)[C@H](CCCNC(=N)N)NC1=O)C(=O)N[C@@H](CCCNC(=N)N)C(=O)N[C@H]1CSSC[C@H](NC(=O)[C@H](CCCNC(=N)N)NC(=O)[C@@H]3CSSC[C@H](NC(=O)[C@H](Cc4c[nH]c5ccccc45)NC1=O)C(=O)N[C@@H](CCCNC(=N)N)C(=O)N[C@@H](CCCNC(=N)N)C(=O)N[C@@H](CCCNC(=N)N)C(=O)N[C@@H](Cc1c[nH]c4ccccc14)C(=O)N3)C(=O)N[C@@H](Cc1c[nH]c3ccccc13)C(=O)N2` (cyclo(CRCWCRRRWCRCWCRRRW); disulfide 1-14, 3-12, 5-10), the Activity result in series [1] was “Non-Toxic”. Also, the inhibition result in series [2] is “Dose-dependent effect”. Half-maximal inhibition in series [3] (IC50) was put at 250 nM. Take `CC[C@H](C)[C@@H]1NC(=O)[C@@H]2CSSC[C@H](NC(=O)[C@H](CCCNC(=N)N)NC(=O)[C@@H]3CSSC[C@H](NC1=O)C(=O)N[C@@H]([C@@H](C)O)C(=O)N[C@@H](CCCNC(=N)N)C(=O)NCC(=O)N[C@@H](Cc1ccccc1)C(=O)N3)C(=O)N[C@@H](Cc1c[nH]c3ccccc13)C(=O)N[C@H]1CSSC[C@H](NC(=O)[C@H](Cc3c[nH]c4ccccc34)NC(=O)[C@H](CCCNC(=N)N)NC(=O)[C@H](CCCNC(=N)N)NC(=O)[C@H](CCCNC(=N)N)NC1=O)C(=O)N[C@@H](CCCNC(=N)N)C(=O)N2` (cyclo(CICTRGFCRCWCRRRWCR); disulfide 1-10, 3-8, 12-17): the inhibition result in series [2] was “Dose-dependent effect”.

`CC[C@H](C)[C@@H]1NC(=O)[C@@H]2CSSC[C@H](NC(=O)[C@H](CC(=O)O)NC(=O)[C@@H]3CSSC[C@H](NC1=O)C(=O)N[C@@H]([C@@H](C)O)C(=O)N[C@@H](CCCNC(=N)N)C(=O)NCC(=O)N[C@@H](Cc1ccccc1)C(=O)N3)C(=O)N[C@@H](CC(C)C)C(=O)N[C@H]1CSSC[C@H](NC(=O)[C@H](C(C)C)NC(=O)CNC(=O)[C@H](CCCNC(=N)N)NC(=O)[C@H](CCCNC(=N)N)NC1=O)C(=O)N[C@@H](CCCNC(=N)N)C(=O)N2` (cyclo(CDCLCRRGVCRCICTRGF); disulfide 1-14, 3-12, 5-10): the inhibition result in series [2] was “Dose-dependent effect”. Take `CC[C@H](C)[C@@H]1NC(=O)[C@H](CS)NC(=O)[C@H](CCCNC(=N)N)NC(=O)[C@H](CS)NC(=O)[C@H](C(C)C)NC(=O)CNC(=O)[C@H](CCCNC(=N)N)NC(=O)[C@H](CCCNC(=N)N)NC(=O)[C@H](CS)NC(=O)[C@H](CC(C)C)NC(=O)[C@H](CS)NC(=O)[C@H](CCCNC(=N)N)NC(=O)[C@H](CS)NC(=O)[C@H](Cc2ccccc2)NC(=O)CNC(=O)[C@H](CCCNC(=N)N)NC(=O)[C@H]([C@@H](C)O)NC(=O)[C@H](CS)NC1=O` (cyclo(CICTRGFCRCLCRRGVCR)): the inhibition entry in series [4] is “inactive”.

Take `C[C@@H](O)[C@@H]1NC(=O)[C@@H]2CSSC[C@H](NC(=O)[C@H](Cc3c[nH]c4ccccc34)NC(=O)CNC(=O)[C@H](CCCNC(=N)N)NC1=O)C(=O)N[C@@H](CCCNC(=N)N)C(=O)N[C@H]1CSSC[C@H](NC(=O)[C@H](CCCNC(=N)N)NC(=O)[C@@H]3CSSC[C@H](NC(=O)[C@H](Cc4c[nH]c5ccccc45)NC1=O)C(=O)N[C@@H](CCCNC(=N)N)C(=O)N[C@@H](CCCNC(=N)N)C(=O)N[C@@H](CCCNC(=N)N)C(=O)N[C@@H](Cc1c[nH]c4ccccc14)C(=O)N3)C(=O)N[C@@H](Cc1c[nH]c3ccccc13)C(=O)N2` (cyclo(CRCWCRRRWCRCWCTRGW); disulfide 1-14, 3-12, 5-10): the inhibition result in series [2] was “Dose-dependent effect”. `CC[C@H](C)[C@@H]1NC(=O)[C@@H]2CSSC[C@H](NC(=O)[C@H](CCCNC(=N)N)NC(=O)[C@@H]3CSSC[C@H](NC1=O)C(=O)N[C@@H]([C@@H](C)O)C(=O)N[C@@H](CCCNC(=N)N)C(=O)NCC(=O)N[C@@H](Cc1ccccc1)C(=O)N3)C(=O)N[C@@H](CC(C)C)C(=O)N[C@H]1CSSC[C@H](NC(=O)[C@H](Cc3c[nH]c4ccccc34)NC(=O)[C@H](CCCNC(=N)N)NC(=O)[C@H](CCCNC(=N)N)NC(=O)[C@H](CCCNC(=N)N)NC1=O)C(=O)N[C@@H](CCCNC(=N)N)C(=O)N2` (cyclo(CICTRGFCRCLCRRRWCR); disulfide 1-10, 3-8, 12-17): in series [2], the inhibition entry is “Dose-dependent effect”. `C[C@@H](O)[C@@H]1NC(=O)[C@@H]2CSSC[C@H](NC(=O)[C@H](Cc3ccccc3)NC(=O)CNC(=O)[C@H](CCCNC(=N)N)NC1=O)C(=O)N[C@@H](CCCNC(=N)N)C(=O)N[C@H]1CSSC[C@H](NC(=O)[C@H](CCCNC(=N)N)NC(=O)[C@@H]3CSSC[C@H](NC(=O)[C@H](Cc4c[nH]c5ccccc45)NC1=O)C(=O)N[C@@H](CCCNC(=N)N)C(=O)N[C@@H](CCCNC(=N)N)C(=O)N[C@@H](CCCNC(=N)N)C(=O)N[C@@H](Cc1c[nH]c4ccccc14)C(=O)N3)C(=O)N[C@@H](Cc1c[nH]c3ccccc13)C(=O)N2` (cyclo(CRCWCRRRWCRCWCTRGF); disulfide 1-14, 3-12, 5-10): the inhibition entry in series [2] is “Dose-dependent effect”. For the compound `CC[C@H](C)[C@@H]1NC(=O)[C@@H]2CSSC[C@H](NC(=O)[C@H](CCCNC(=N)N)NC(=O)[C@@H]3CSSC[C@H](NC1=O)C(=O)N[C@@H]([C@@H](C)O)C(=O)N[C@@H](CCC(=O)O)C(=O)NCC(=O)N[C@@H](Cc1ccccc1)C(=O)N3)C(=O)N[C@@H](CC(C)C)C(=O)N[C@H]1CSSC[C@H](NC(=O)[C@H](C(C)C)NC(=O)CNC(=O)[C@H](CCCNC(=N)N)NC(=O)[C@H](CCCNC(=N)N)NC1=O)C(=O)N[C@@H](CCCNC(=N)N)C(=O)N2` (cyclo(CICTEGFCRCLCRRGVCR); disulfide 1-10, 3-8, 12-17), in series [2], the inhibition entry was “Dose-dependent effect”. Moreover, in series [5], the midpoint of inhibition, the IC50, lay at 3500 nM. For the compound `C[C@@H](O)[C@@H]1NC(=O)[C@@H]2CSSC[C@H](NC(=O)[C@H](Cc3c[nH]c4ccccc34)NC(=O)[C@H](CCCNC(=N)N)NC(=O)[C@H](CCCNC(=N)N)NC1=O)C(=O)N[C@@H](CCCNC(=N)N)C(=O)N[C@H]1CSSC[C@H](NC(=O)[C@H](CCCNC(=N)N)NC(=O)[C@@H]3CSSC[C@H](NC(=O)[C@H](Cc4c[nH]c5ccccc45)NC1=O)C(=O)N[C@@H](CCCNC(=N)N)C(=O)N[C@@H](CCCNC(=N)N)C(=O)N[C@@H](CCCNC(=N)N)C(=O)N[C@@H](Cc1c[nH]c4ccccc14)C(=O)N3)C(=O)N[C@@H](Cc1c[nH]c3ccccc13)C(=O)N2` (cyclo(CRCWCRRRWCRCWCTRRW); disulfide 1-14, 3-12, 5-10), in series [2], the inhibition entry was “Dose-dependent effect”. Consider `CC(C)C[C@@H]1NC(=O)[C@@H]2CSSC[C@H](NC(=O)[C@H](CCCNC(=N)N)NC(=O)[C@@H]3CSSC[C@H](NC1=O)C(=O)N[C@@H](CCCNC(=N)N)C(=O)N[C@@H](CCCNC(=N)N)C(=O)NCC(=O)N[C@@H](C(C)C)C(=O)N3)C(=O)N[C@@H](Cc1c[nH]c3ccccc13)C(=O)N[C@H]1CSSC[C@H](NC(=O)[C@H](Cc3ccccc3)NC(=O)CNC(=O)[C@H](CCCNC(=N)N)NC(=O)[C@H]([C@@H](C)O)NC1=O)C(=O)N[C@@H](CCCNC(=N)N)C(=O)N2` (cyclo(CLCRRGVCRCWCTRGFCR); disulfide 1-10, 3-8, 12-17), for which the inhibition entry in series [2] was “Dose-dependent effect”. The IC50 in series [5] is 205 nM. Regarding `CC[C@H](C)[C@@H]1NC(=O)[C@@H]2CSSC[C@H](NC(=O)[C@H](CCCNC(=N)N)NC(=O)[C@@H]3CSSC[C@H](NC1=O)C(=O)N[C@@H]([C@@H](C)O)C(=O)N[C@@H](CCCNC(=N)N)C(=O)NCC(=O)N[C@@H](Cc1ccccc1)C(=O)N3)C(=O)N[C@@H](CC(C)C)C(=O)N[C@H]1CSSC[C@H](NC(=O)[C@H](Cc3c[nH]c4ccccc34)NC(=O)CNC(=O)[C@H](CCCNC(=N)N)NC(=O)[C@H](CCCNC(=N)N)NC1=O)C(=O)N[C@@H](CCCNC(=N)N)C(=O)N2` (cyclo(CICTRGFCRCLCRRGWCR); disulfide 1-10, 3-8, 12-17), in series [2], the inhibition result is “Dose-dependent effect”.

The term IC50 denotes the midpoint of a concentration-inhibition curve.
